Results: ChEMBL document CHEMBL1143813, “Assessment and continued validation of the malaria SYBR green I-based fluorescence assay for use in malaria drug screening” (Antimicrob Agents Chemother, 2007)
≈ marks a conversion by molar mass, not a printed value.

Tests used:
Format in all cases: functional, organism-based
[1] = system: Plasmodium falciparum; experiment: (§1) In vitro antimalarial activity against Plasmodium falciparum W2 after 72 hrs in SYBR green fluorescence assay; details: W2, 72 h
[2] = system: Plasmodium falciparum; experiment: (§2) In vitro antimalarial activity against Plasmodium falciparum D6 after 72 hrs in SYBR green fluorescence assay; details: D6, 72 h
Procedure, shortened: (§3)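 P. falciparum D6 or W2 at late-ring/early-trophozoite stage, conditioned 3–4 days in the test medium (TCM, TCMA with Albumax I in place of plasma, FAF folic acid/pABA-free, or FAFA). Cultured 72 h at 37°C (5% CO₂, 5% O₂, N₂) with 11 twofold drug dilutions, 1% parasitemia, 2% hematocrit. SYBR green I lysis buffer added, 1 h at room temperature, RFU read. Plate-edge wells excluded.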

[3] = system: Plasmodium falciparum; experiment: as §2; details: D6, 72 h; procedure, shortened: as §3; remark: listed apart in the source
[4] = system: Plasmodium falciparum; experiment: Antimalarial activity against Plasmodium falciparum D6 as reduced [3H]hypoxanthine uptake after 72 hrs
[5] = system: Plasmodium falciparum; experiment: as §2; details: D6, 72 h; procedure, shortened: as §3; remark: listed apart in the source
[6] = system: Plasmodium falciparum; experiment: as §1; details: W2, 72 h; procedure, shortened: as §3; remark: listed apart in the source
[7] = system: Plasmodium falciparum; experiment: In vitro antimalarial activity against Plasmodium falciparum W2 after 72 hrs by SYBR green fluorescence assay; details: W2, 72 h; procedure, shortened: as §3
[8] = system: Plasmodium falciparum; experiment: In vitro antimalarial activity against Plasmodium falciparum D6 after 72 hrs by SYBR green fluorescence assay; details: D6, 72 h; procedure, shortened: as §3
[9] = system: Plasmodium falciparum; experiment: Antimalarial activity against Plasmodium falciparum W2 as reduced [3H]hypoxanthine uptake after 72 hrs
[10] = system: Plasmodium falciparum; experiment: as §1; details: W2, 72 h; remark: listed apart in the source

Row | Compound | IC50 [1] | IC50 [2] | IC50 [3] | IC50 [4] | IC50 [5] | IC50 [6] | IC50 [7] | IC50 [8] | IC50 [9] | IC50 [10]
1 | C=CC1CN2CC[C@H]1C[C@H]2[C@H](O)c1ccnc2ccc(OC)cc12 (single isomer, unassigned) [QUININE] | 162 ng/mL (≈ 0.5 µM) | 11.9 ng/mL (≈ 0.0367 µM) | 15.8 ng/mL (≈ 0.0487 µM) | 5 ng/mL (≈ 0.0154 µM) | 14.9 ng/mL (≈ 0.0459 µM) | 167 ng/mL (≈ 0.516 µM) | 128 ng/mL (≈ 0.396 µM) | 11.3 ng/mL (≈ 0.0348 µM) | 36 ng/mL (≈ 0.111 µM) | –
2 | C[C@@H]1CC[C@H]2[C@@H](C)C(=O)O[C@@H]3O[C@@]4(C)CC[C@@H]1[C@]32OO4 [ARTEMISININ] | 1.2 ng/mL (≈ 0.00425 µM) | 1.6 ng/mL (≈ 0.00567 µM) | 1.25 ng/mL (≈ 0.00443 µM) | 2.4 ng/mL (≈ 0.0085 µM) | – | 1 ng/mL (≈ 0.00354 µM) | – | – | 1.7 ng/mL (≈ 0.00602 µM) | 1.1 ng/mL (≈ 0.0039 µM)
3 | CC[C@H]1OC(=O)[C@H](C)[C@@H](O[C@H]2C[C@@](C)(OC)[C@@H](O)[C@H](C)O2)[C@H](C)[C@@H](O[C@@H]2O[C@H](C)C[C@H](N(C)C)[C@H]2O)[C@](C)(O)C[C@@H](C)CN(C)[C@H](C)[C@@H](O)[C@]1(C)O [AZITHROMYCIN] | 1850 ng/mL (≈ 2.47 µM) | 14400 ng/mL (≈ 19.2 µM) | 10100 ng/mL (≈ 13.5 µM) | 3750 ng/mL (≈ 5 µM) | 10100 ng/mL (≈ 13.4 µM) | 1620 ng/mL (≈ 2.17 µM) | 2730 ng/mL (≈ 3.65 µM) | 15300 ng/mL (≈ 20.4 µM) | 5500 ng/mL (≈ 7.34 µM) | 4490 ng/mL (≈ 5.99 µM)
4 | Nc1ccc(S(=O)(=O)c2ccc(N)cc2)cc1 [DAPSONE] | 156 ng/mL (≈ 0.629 µM) | 10.2 ng/mL (≈ 0.0411 µM) | – | 2.9 ng/mL (≈ 0.0117 µM) | 3.1 ng/mL (≈ 0.0125 µM) | – | – | – | 124 ng/mL (≈ 0.5 µM) | 242 ng/mL (≈ 0.973 µM)
5 | C[C@H]1c2cccc(O)c2C(=O)C2=C(O)[C@]3(O)C(=O)C(C(N)=O)=C(O)[C@@H](N(C)C)[C@@H]3[C@@H](O)[C@@H]21.O [DOXYCYCLINE] | 1860 ng/mL | 1850 ng/mL | 1180 ng/mL | 483 ng/mL | 857 ng/mL | 2410 ng/mL | 2280 ng/mL | 2370 ng/mL | 814 ng/mL | 2130 ng/mL
6 | O[C@@H](c1cc(C(F)(F)F)nc2c(C(F)(F)F)cccc12)[C@H]1CCCCN1 [MEFLOQUINE] | 17.4 ng/mL (≈ 0.046 µM) | 16 ng/mL (≈ 0.0423 µM) | 43.7 ng/mL (≈ 0.116 µM) | – | 32.8 ng/mL (≈ 0.0867 µM) | 16.2 ng/mL (≈ 0.0428 µM) | 8.9 ng/mL (≈ 0.0235 µM) | 19.9 ng/mL (≈ 0.0526 µM) | 2.3 ng/mL (≈ 0.00608 µM) | 9.7 ng/mL (≈ 0.0256 µM)
7 | CCc1nc(N)nc(N)c1-c1ccc(Cl)cc1 [PYRIMETHAMINE] | – | 0.4 ng/mL (≈ 0.00161 µM) | – | 0.1 ng/mL (≈ 0.000402 µM) | 0.5 ng/mL (≈ 0.00201 µM) | – | – | – | 11.9 ng/mL (≈ 0.0478 µM) | 37.6 ng/mL (≈ 0.151 µM)
8 | COc1ncnc(NS(=O)(=O)c2ccc(N)cc2)c1OC [SULFADOXINE] | 1640 ng/mL (≈ 5.29 µM) | 2.4 ng/mL (≈ 0.00773 µM) | – | 16 ng/mL (≈ 0.0516 µM) | 10.5 ng/mL (≈ 0.0338 µM) | – | – | – | 1110 ng/mL (≈ 3.59 µM) | 2420 ng/mL (≈ 7.79 µM)
